Assay results from ChEMBL document CHEMBL1154634, “Tea catechins inhibit hepatocyte growth factor receptor (MET kinase) activity in human colon cancer cells: kinetic and molecular docking studies” (J Med Chem, 2009).
The source made the active and inactive calls. The rule behind the calls is not given here.

Assays:
[1] = target: T1, Hepatocyte growth factor receptor (Homo sapiens, UniProt P08581); assay: Inhibition of hepatocyte growth factor-induced MET phosphorylation in human HCT116 cells at 5 uM after 30 mins by immunoblot; assay type: cell-based
T1 sequence (P08581 whole entry): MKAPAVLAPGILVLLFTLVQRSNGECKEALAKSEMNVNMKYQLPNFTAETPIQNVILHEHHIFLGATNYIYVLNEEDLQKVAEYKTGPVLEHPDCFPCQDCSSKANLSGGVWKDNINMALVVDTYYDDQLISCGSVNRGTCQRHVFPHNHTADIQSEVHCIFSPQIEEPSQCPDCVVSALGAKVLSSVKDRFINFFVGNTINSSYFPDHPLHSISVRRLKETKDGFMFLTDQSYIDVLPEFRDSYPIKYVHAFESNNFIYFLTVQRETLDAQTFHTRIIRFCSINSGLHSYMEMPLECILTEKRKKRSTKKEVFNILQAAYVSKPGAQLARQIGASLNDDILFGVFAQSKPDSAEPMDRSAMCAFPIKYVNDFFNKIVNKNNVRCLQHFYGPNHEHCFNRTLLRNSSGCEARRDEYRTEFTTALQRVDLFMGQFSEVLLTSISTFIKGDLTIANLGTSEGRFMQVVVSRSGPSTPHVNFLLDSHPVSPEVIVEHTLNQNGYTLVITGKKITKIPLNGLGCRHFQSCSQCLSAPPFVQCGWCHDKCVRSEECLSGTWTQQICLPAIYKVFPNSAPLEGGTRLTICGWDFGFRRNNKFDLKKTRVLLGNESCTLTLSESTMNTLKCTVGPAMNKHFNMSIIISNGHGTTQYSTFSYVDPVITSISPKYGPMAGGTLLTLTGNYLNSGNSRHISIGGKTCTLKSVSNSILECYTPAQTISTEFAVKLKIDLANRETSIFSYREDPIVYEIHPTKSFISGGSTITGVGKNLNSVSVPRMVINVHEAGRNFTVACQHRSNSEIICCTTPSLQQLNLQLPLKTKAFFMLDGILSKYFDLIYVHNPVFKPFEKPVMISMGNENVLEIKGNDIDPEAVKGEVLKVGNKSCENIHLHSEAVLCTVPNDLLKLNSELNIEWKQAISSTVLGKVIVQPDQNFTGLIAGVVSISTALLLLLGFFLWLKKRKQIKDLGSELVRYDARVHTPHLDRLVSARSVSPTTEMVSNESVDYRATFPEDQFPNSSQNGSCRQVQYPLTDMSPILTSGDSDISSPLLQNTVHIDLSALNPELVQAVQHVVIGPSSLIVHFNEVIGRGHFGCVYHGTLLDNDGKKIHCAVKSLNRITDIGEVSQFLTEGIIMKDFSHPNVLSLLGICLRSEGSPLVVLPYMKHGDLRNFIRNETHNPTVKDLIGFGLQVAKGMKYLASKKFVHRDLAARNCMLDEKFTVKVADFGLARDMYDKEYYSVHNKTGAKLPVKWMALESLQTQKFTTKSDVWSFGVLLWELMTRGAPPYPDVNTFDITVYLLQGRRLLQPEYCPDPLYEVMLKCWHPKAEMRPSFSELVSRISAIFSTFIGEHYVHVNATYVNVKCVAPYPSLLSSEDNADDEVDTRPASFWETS
Summary of the method: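 Whole-cell lysates immunoblotted for phospho-MET and total MET, with β-actin as loading control; densitometry with phospho-MET normalized to total MET.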

[2] = target: T1, Hepatocyte growth factor receptor; assay: Inhibition of MET kinase
Summary of the method: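 Cell-free MET kinase activity assay run over a range of inhibitor concentrations; IC50 taken as the concentration giving 50% inhibition of kinase activity; data as mean ± SD, n = 3.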

[3] = test system: Mus musculus; assay: Plasma concentration in po dosed mouse; assay type: ADME, organism-based; details: in vivo
[4] = target: T1, Hepatocyte growth factor receptor; assay: Inhibition of MET kinase by Dixon plot analysis
Summary of the method: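 MET kinase activity measured at several inhibitor concentrations; Dixon plot (1/V versus [I]) and Cornish-Bowden plot ([S]/V versus [I]) used to assign inhibition type; Ki derived by linear regression of the Dixon plot.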

[5] = test system: Homo sapiens; assay: Plasma concentration in po dosed human; assay type: ADME, organism-based; details: in vivo

Question: For `O=C(O[C@@H]1Cc2c(O)cc(O)cc2O[C@H]1c1cc(O)c(O)c(O)c1)c1cc(O)c(O)c(O)c1` [GALLOCATECHIN GALLATE], which inhibition [1] is on record?
Answer: Active

Question: What about the IC50 [2] of the same compound?
Answer: 10 µM

Question: With `O=C(O)c1cc(O)c(O)c(O)c1` as the compound, how does the inhibition [2] read?
Answer: inactive

Question: Which results are given for `O=C(O[C@@H]1Cc2c(O)cc(O)cc2O[C@@H]1c1ccc(O)c(O)c1)c1cc(O)c(O)c(O)c1` [EPICATECHIN GALLATE]?
Answer: inhibition [1]: Active; IC50 [2]: 10 µM

Question: How did the inhibition [2] turn out when `Oc1cc(O)c2c(c1)O[C@H](c1cc(O)c(O)c(O)c1)[C@H](O)C2` was run?
Answer: inactive

Question: How did the inhibition [2] turn out when `Oc1cc(O)c2c(c1)O[C@H](c1ccc(O)c(O)c1)[C@H](O)C2` was run?
Answer: inactive

Question: What does the source list for `O=C(O[C@@H]1Cc2c(O)cc(O)cc2O[C@@H]1c1cc(O)c(O)c(O)c1)c1cc(O)c(O)c(O)c1` [EPIGALOCATECHIN GALLATE]?
Answer: concentration [3]: 9 µM; inhibition [1]: Active; IC50 [2]: 10 µM; Ki [4]: 3.3 µM; concentration [5]: 7.5 µM

Question: Which inhibition [2] does the source give for `Oc1cc(O)c2c(c1)O[C@@H](c1ccc(O)c(O)c1)[C@H](O)C2` here?
Answer: inactive
